Laboratory results: ChEMBL document CHEMBL1142065, “In vitro and in vivo activities of a new cephalosporin, FR264205, against Pseudomonas aeruginosa” (2007)
≈ marks a conversion by molar mass, not a printed value. Calls of active or inactive are those of the source. The rule behind the calls is not given here.

Assays:
Escherichia coli [1] = test: Antibacterial activity against Escherichia coli C600 expressing ESBL TEM5; format: functional
How it was run: (§1)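 MIC by agar dilution (CLSI M7-A7) on Mueller-Hinton agar with twofold serial drug dilutions; 10^4 CFU spotted per spot; aerobic incubation 18 to 20 h at 35°C; MIC read as lowest concentration preventing visible growth.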

Pseudomonas aeruginosa [2] = test: Antibacterial activity against Pseudomonas aeruginosa KG4001 producing MexEF-OprN efflux pump; format: functional
How it was run: (§2)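 Agar dilution MIC per NCCLS (CLSI) M7-A7 on Mueller-Hinton agar with twofold serial drug dilutions. Inoculum 10^4 CFU per spot, aerobic incubation 18 to 20 h at 35°C. MIC is the lowest concentration preventing visible growth.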

Pseudomonas aeruginosa [3] = test: Antibacterial activity against ceftazidime-resistant Pseudomonas aeruginosa; format: functional; how it was run: as §2
Pseudomonas aeruginosa [4] = test: Antibacterial activity against Pseudomonas aeruginosa 93; format: functional; how it was run: as §1
Pseudomonas aeruginosa [5] = test: Antibacterial activity against Pseudomonas aeruginosa KG2212 producing MexAB-OprM efflux pump; format: functional; how it was run: as §2
Pseudomonas aeruginosa [6] = test: Antibacterial activity against Pseudomonas aeruginosa 22029 expressing metallo beta lactamase; format: functional; how it was run: as §2
Escherichia coli [7] = test: Antibacterial activity against Escherichia coli C600 expressing ESBL SHV4; format: functional; how it was run: as §1
Escherichia coli [8] = test: Antibacterial activity against Escherichia coli C600 expressing ESBL TEM3; format: functional; how it was run: as §1
Pseudomonas aeruginosa [9] = test: Antibacterial activity against Pseudomonas aeruginosa KG4545 producing MexXY efflux pump; format: functional; how it was run: as §2
Escherichia coli [10] = test: Antibacterial activity against Escherichia coli C600; format: functional; how it was run: as §1
Pseudomonas aeruginosa [11] = test: Antibacterial activity against Pseudomonas aeruginosa PAO4069 expressing inducible AmpC; format: functional; how it was run: as §2
Pseudomonas aeruginosa [12] = test: Reduction in susceptibility against Pseudomonas aeruginosa PAO1 after single passage; format: functional, organism-based
How it was run: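 PAO1 passaged daily for five consecutive days in fresh Mueller-Hinton broth with twofold drug dilution series. Each next inoculum came from the tube at one-fourth the MIC. MIC change was followed across passages.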

Pseudomonas aeruginosa [13] = test: Antibacterial activity against Pseudomonas aeruginosa PAO1; format: functional; how it was run: as §2
Pseudomonas aeruginosa [14] = test: Antibacterial activity against Pseudomonas aeruginosa; format: functional; how it was run: as §2
Pseudomonas aeruginosa [15] = test: Antibacterial activity against Pseudomonas aeruginosa PAO1456 expressing constitutive AmpC; format: functional; how it was run: as §2
Escherichia coli [16] = test: Antibacterial activity against Escherichia coli C600 expressing OXA1; format: functional; how it was run: as §1
Escherichia coli [17] = test: Antibacterial activity against Escherichia coli C600 expressing ESBL SHV3; format: functional; how it was run: as §1
Pseudomonas aeruginosa [18] = test: Antibacterial activity against Pseudomonas aeruginosa PAO4222; format: functional; how it was run: as §2
Escherichia coli [19] = test: Antibacterial activity against Escherichia coli C600 expressing ESBL TEM4; format: functional; how it was run: as §1
Escherichia coli [20] = test: Antibacterial activity against Escherichia coli C600 expressing ESBL TEM9; format: functional; how it was run: as §1
Escherichia coli [21] = test: Antibacterial activity against Escherichia coli C600 expressing ESBL TEM6; format: functional; how it was run: as §1
Escherichia coli [22] = test: Antibacterial activity against Escherichia coli C600 expressing ESBL CTX-M3; format: functional; how it was run: as §1
Escherichia coli [23] = test: Antibacterial activity against Escherichia coli C600 expressing TEM1; format: functional; how it was run: as §1
Escherichia coli [24] = test: Antibacterial activity against Escherichia coli C600 expressing ESBL TEM8; format: functional; how it was run: as §1
Escherichia coli [25] = test: Antibacterial activity against Escherichia coli C600 expressing ESBL OXA2; format: functional; how it was run: as §1
Pseudomonas aeruginosa [26] = test: Antibacterial activity against imipenem-resistant Pseudomonas aeruginosa; format: functional; how it was run: as §2
Escherichia coli [27] = test: Antibacterial activity against Escherichia coli C600 expressing ESBL TEM7; format: functional; how it was run: as §1
Escherichia coli [28] = test: Antibacterial activity against Escherichia coli C600 expressing ESBL CTX-M18; format: functional; how it was run: as §1
Pseudomonas aeruginosa [29] = test: Antibacterial activity against Pseudomonas aeruginosa KG3056 producing MexCD-OprJ efflux pump; format: functional; how it was run: as §2
Escherichia coli [30] = test: Antibacterial activity against Escherichia coli C600 expressing TEM2; format: functional; how it was run: as §1
Pseudomonas aeruginosa [31] = test: Antibacterial activity against ciprofloxacin-resistant Pseudomonas aeruginosa; format: functional; how it was run: as §2
Pseudomonas aeruginosa [32] = test: Efficacy against Pseudomonas aeruginosa 93 assessed as reduction in bacterial counts in mouse urinary tract infection model at 0.5 mg/kg; format: functional, organism-based; set-up: dose 0.5 mg/kg; conditions: Urine
How it was run: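 Female ICR mice (4 weeks) were denied water 1 day. Under pentobarbital anesthesia they received 4.32 log10 CFU of strain 93 via the […], which was then clamped 5 h. Dosed sc at 5 h post-challenge plus twice daily for 2 days. Bilateral kidney viable counts taken the day after last treatment; 6 mice/dose.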

Escherichia coli [33] = test: Antibacterial activity against Escherichia coli C600 expressing ESBL SHV2; format: functional; how it was run: as §1
Escherichia coli [34] = test: Antibacterial activity against Escherichia coli C600 expressing SHV1; format: functional; how it was run: as §1
Pseudomonas aeruginosa [35] = test: Efficacy against Pseudomonas aeruginosa 93 pulmonary infection in mouse assessed as reduction in bacterial counts at 10 mg/kg, sc; format: functional, organism-based; set-up: dose 10 mg/kg
How it was run: (§3)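 Male ICR mice (4 weeks), made neutropenic with cyclophosphamide 200 mg/kg ip 4 days before infection. Under pentobarbital anesthesia (50 mg/kg iv) they were challenged intranasally with 3.30 log10 CFU of strain 93, grown on tryptic soy agar 35°C 20 h and suspended in saline. Dosed sc twice daily for 3 days from 3 h post-infection. Lung viable counts taken the day after last dose; 6 mice/dose.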

Pseudomonas aeruginosa [36] = test: Efficacy against Pseudomonas aeruginosa 93 pulmonary infection in mouse assessed as reduction in bacterial counts at 2 mg/kg, sc; format: functional, organism-based; set-up: dose 2 mg/kg; how it was run: as §3
Pseudomonas aeruginosa [37] = test: Antibacterial activity against Pseudomonas aeruginosa FP1380 expressing constitutive AmpC; format: functional; how it was run: as §1

Q: For `C[C@@H](O)[C@H]1C(=O)N2C(C(=O)O)=C(SCCNC=N)C[C@H]12` [IMIPENEM ANHYDROUS], which MIC (Escherichia coli [1]) is on record?
A: 0.25 µg/mL (≈ 0.835 µM)

Q: And the MIC (Pseudomonas aeruginosa [2])?
A: 1 µg/mL (≈ 3.34 µM)

Q: What about the MIC50 (Pseudomonas aeruginosa [3]) of the same compound?
A: 16 µg/mL (≈ 53.4 µM)

Q: And the MIC90 (Pseudomonas aeruginosa [3])?
A: 32 µg/mL (≈ 107 µM)

Q: What about the MIC (Pseudomonas aeruginosa [4]) of the same compound?
A: 1 µg/mL (≈ 3.34 µM)

Q: What about the MIC (Pseudomonas aeruginosa [5]) of the same compound?
A: 1 µg/mL (≈ 3.34 µM)

Q: What about the MIC (Pseudomonas aeruginosa [6]) of the same compound?
A: 128 µg/mL (≈ 428 µM)

Q: What about the MIC (Escherichia coli [7]) of the same compound?
A: 0.25 µg/mL (≈ 0.835 µM)

Q: What about the MIC (Escherichia coli [8]) of the same compound?
A: 0.25 µg/mL (≈ 0.835 µM)

Q: What about the MIC (Pseudomonas aeruginosa [9]) of the same compound?
A: 1 µg/mL (≈ 3.34 µM)

Q: And the MIC (Escherichia coli [10])?
A: 0.25 µg/mL (≈ 0.835 µM)

Q: What about the MIC (Pseudomonas aeruginosa [11]) of the same compound?
A: 1 µg/mL (≈ 3.34 µM)

Q: What about the Activity (Pseudomonas aeruginosa [12]) of the same compound?
A: Active

Q: What about the MIC (Pseudomonas aeruginosa [13]) of the same compound?
A: 4 µg/mL (≈ 13.4 µM)

Q: What about the MIC50 (Pseudomonas aeruginosa [14]) of the same compound?
A: 2 µg/mL (≈ 6.68 µM)

Q: And the MIC90 (Pseudomonas aeruginosa [14])?
A: 16 µg/mL (≈ 53.4 µM)

Q: What about the MIC (Pseudomonas aeruginosa [15]) of the same compound?
A: 1 µg/mL (≈ 3.34 µM)

Q: And the MIC (Escherichia coli [16])?
A: 0.25 µg/mL (≈ 0.835 µM)

Q: And the MIC (Escherichia coli [17])?
A: 0.25 µg/mL (≈ 0.835 µM)

Q: And the MIC (Pseudomonas aeruginosa [18])?
A: 1 µg/mL (≈ 3.34 µM)

Q: What about the MIC (Escherichia coli [19]) of the same compound?
A: 0.25 µg/mL (≈ 0.835 µM)

Q: And the MIC (Escherichia coli [20])?
A: 0.25 µg/mL (≈ 0.835 µM)

Q: What about the MIC (Escherichia coli [21]) of the same compound?
A: 0.25 µg/mL (≈ 0.835 µM)

Q: And the MIC (Escherichia coli [22])?
A: 0.25 µg/mL (≈ 0.835 µM)

Q: What about the MIC (Escherichia coli [23]) of the same compound?
A: 0.125 µg/mL (≈ 0.418 µM)

Q: And the MIC (Escherichia coli [24])?
A: 0.25 µg/mL (≈ 0.835 µM)

Q: What about the MIC (Escherichia coli [25]) of the same compound?
A: 0.25 µg/mL (≈ 0.835 µM)

Q: What about the MIC (Pseudomonas aeruginosa [26]) of the same compound?
A: 16 µg/mL (≈ 53.4 µM)

Q: And the MIC50 (Pseudomonas aeruginosa [26])?
A: 16 µg/mL (≈ 53.4 µM)

Q: What about the MIC90 (Pseudomonas aeruginosa [26]) of the same compound?
A: 32 µg/mL (≈ 107 µM)

Q: What about the MIC (Escherichia coli [27]) of the same compound?
A: 0.25 µg/mL (≈ 0.835 µM)

Q: And the MIC (Escherichia coli [28])?
A: 0.25 µg/mL (≈ 0.835 µM)

Q: What about the MIC (Pseudomonas aeruginosa [29]) of the same compound?
A: 0.5 µg/mL (≈ 1.67 µM)

Q: And the MIC (Escherichia coli [30])?
A: 0.25 µg/mL (≈ 0.835 µM)

Q: What about the MIC50 (Pseudomonas aeruginosa [31]) of the same compound?
A: 8 µg/mL (≈ 26.7 µM)

Q: And the MIC90 (Pseudomonas aeruginosa [31])?
A: 16 µg/mL (≈ 53.4 µM)

Q: What about the Activity (Pseudomonas aeruginosa [32]) of the same compound?
A: Active

Q: And the MIC (Escherichia coli [33])?
A: 0.25 µg/mL (≈ 0.835 µM)

Q: And the MIC (Escherichia coli [34])?
A: 0.25 µg/mL (≈ 0.835 µM)

Q: And the Activity (Pseudomonas aeruginosa [35])?
A: Active

Q: And the Activity (Pseudomonas aeruginosa [36])?
A: Active

Q: And the MIC (Pseudomonas aeruginosa [37])?
A: 0.5 µg/mL (≈ 1.67 µM)
